Data reported in ChEMBL document CHEMBL1123876, “Effect of reductive alkylation of lysine in positions 6 and/or 8 on the histamine-releasing activity of luteinizing hormone-releasing hormone antagonists” (1987).
≈ marks a conversion by molar mass, not a printed value. *1 amine or outer side, *2 acyl side, *3 side chain or, on linkers, in order; H or OH if unused. Where a SMILES comes first, the peptide text is derived from it. [ ]: non-standard residue; d: D form. X1 = O=C([C@@H](CCCCNC1CCCC1)N[*:1])[*:2]; X2 = O=C([C@H](CCCCNC1CCCC1)N[*:1])[*:2]; d2Nal = N[C@H](Cc1ccc2ccccc2c1)C(=O)O

Columns and labels:
Format in all cases: functional
[1] = species: Rattus norvegicus; test: Antiovulatory activity in rat was expressed as percentage of (9) rats blocked at 3 ug/mL
Method in brief: (§1)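 Standard antiovulatory assay in Sprague-Dawley rats; analogue given in a 40% propane-1,2-diol/0.9% saline vehicle.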

[2] = species: Rattus norvegicus; test: In vitro histamine releasing activity in rat peritoneal cells; conditions: read-out: ED50 (the source's name)
Method in brief: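 Peritoneal cells from male Sprague-Dawley rats exposed in vitro to each analogue in a standard histamine-release assay. ED50 for histamine release is reported in μg/mL as mean ± standard error.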

[3] = species: Rattus norvegicus; test: Antiovulatory activity in rat was expressed as percentage of (8) rats blocked at 3 ug/mL; method in brief: as §1
[4] = species: Rattus norvegicus; test: Antiovulatory activity in rat was expressed as percentage of (10) rats blocked at 3 ug/mL; design: unit: %; method in brief: as §1
[5] = species: Rattus norvegicus; test: Antiovulatory activity in rat was expressed as percentage of (9) rats blocked at 6 ug/mL; method in brief: as §1
[6] = species: Rattus norvegicus; test: Antiovulatory activity in rat was expressed as percentage of rats blocked at 1 ug/mL (number of rats); method in brief: as §1

SMILES	Antiovulatory activity [1]	EC50 [2]	Antiovulatory activity [3]	Antiovulatory activity [4]	Antiovulatory activity [5]	Antiovulatory activity [6]
CC(=O)N[C@H](Cc1ccc2ccccc2c1)C(=O)N[C@H](Cc1ccccc1)C(=O)N[C@H](Cc1ccccc1)C(=O)N[C@@H](CO)C(=O)N[C@@H](Cc1ccc(O)cc1)C(=O)N[C@H](CCCCNC(C)C)C(=O)N[C@@H](Cc1ccccc1)C(=O)N[C@@H](CCCCNC(C)C)C(=O)N1CCC[C@H]1C(=O)N[C@H](C)C(N)=O	89	6.48 µg/mL (≈ 4.45 µM)				
CCCC(CCC)NCCCC[C@H](NC(=O)[C@H](Cc1ccccc1)NC(=O)[C@@H](CCCN=C(N)N)NC(=O)[C@H](Cc1ccc(O)cc1)NC(=O)[C@H](CO)NC(=O)[C@@H](Cc1ccccc1)NC(=O)[C@@H](Cc1ccccc1)NC(=O)[C@@H](Cc1ccc2ccccc2c1)NC(C)=O)C(=O)N1CCC[C@H]1C(=O)N[C@H](C)C(=O)O		4.6 µg/mL (≈ 3.07 µM)	0			
CC(=O)N[C@H](Cc1ccc2ccccc2c1)C(=O)N[C@H](Cc1ccccc1)C(=O)N[C@H](Cc1ccccc1)C(=O)N[C@@H](CO)C(=O)N[C@@H](Cc1ccc(O)cc1)C(=O)N[C@H](CCCCNC1CCCCC1)C(=O)N[C@@H](Cc1ccccc1)C(=O)N[C@@H](CCCCNC1CCCCC1)C(=O)N1CCC[C@H]1C(=O)N[C@H](C)C(N)=O		5.86 µg/mL (≈ 3.81 µM)		38		
CCCC(CCC)NCCCC[C@H](NC(=O)[C@H](Cc1ccccc1)NC(=O)[C@@H](CCCCNC(CCC)CCC)NC(=O)[C@H](Cc1ccc(O)cc1)NC(=O)[C@H](CO)NC(=O)[C@@H](Cc1ccccc1)NC(=O)[C@@H](Cc1ccccc1)NC(=O)[C@@H](Cc1ccc2ccccc2c1)NC(C)=O)C(=O)N1CCC[C@H]1C(=O)N[C@H](C)C(N)=O		21.9 µg/mL (≈ 14 µM)		0	56	
CC(=O)N[C@H](Cc1ccc2ccccc2c1)C(=O)N[C@H](Cc1ccccc1)C(=O)N[C@H](Cc1ccccc1)C(=O)N[C@@H](CO)C(=O)N[C@@H](Cc1ccc(O)cc1)C(=O)N[C@H](CCCN=C(N)N)C(=O)N[C@@H](Cc1ccccc1)C(=O)N[C@@H](CCCCNCc1ccc(C)cc1)C(=O)N1CCC[C@H]1C(=O)N[C@H](C)C(=O)O		33 µg/mL (≈ 21.9 µM)		10		
CC(=O)N[C@H](Cc1ccc2ccccc2c1)C(=O)N[C@H](Cc1ccccc1)C(=O)N[C@H](Cc1ccccc1)C(=O)N[C@@H](CO)C(=O)N[C@@H](Cc1ccc(O)cc1)C(=O)N[C@H](CCCN=C(N)N)C(=O)N[C@@H](Cc1ccccc1)C(=O)N[C@@H](CCCCNCC(C)(C)C)C(=O)N1CCC[C@H]1C(=O)N[C@H](C)C(=O)O	89	4.68 µg/mL (≈ 3.18 µM)				50
CCCCC(CCCC)NCCCC[C@H](NC(=O)[C@H](Cc1ccccc1)NC(=O)[C@@H](CCCCNC(CCCC)CCCC)NC(=O)[C@H](Cc1ccc(O)cc1)NC(=O)[C@H](CO)NC(=O)[C@@H](Cc1ccccc1)NC(=O)[C@@H](Cc1ccccc1)NC(=O)[C@@H](Cc1ccc2ccccc2c1)NC(C)=O)C(=O)N1CCC[C@H]1C(=O)N[C@H](C)C(N)=O		> 300 µg/mL			0	
CC(=O)N[C@H](Cc1ccc2ccccc2c1)C(=O)N[C@H](Cc1ccccc1)C(=O)N[C@H](Cc1ccccc1)C(=O)N[C@@H](CO)C(=O)N[C@@H](Cc1ccc(O)cc1)C(=O)N[C@H](CCCN=C(N)N)C(=O)N[C@@H](Cc1ccccc1)C(=O)N[C@@H](CCCCNCc1c(C)cc(C)cc1C)C(=O)N1CCC[C@H]1C(=O)N[C@H](C)C(=O)O		4.73 µg/mL (≈ 3.08 µM)		10		
CC(=O)N[C@H](Cc1ccc2ccccc2c1)C(=O)N[C@H](Cc1ccccc1)C(=O)N[C@H](Cc1ccccc1)C(=O)N[C@@H](CO)C(=O)N[C@@H](Cc1ccc(O)cc1)C(=O)N[C@H](CCCCNC1CCCC1)C(=O)N[C@@H](Cc1ccccc1)C(=O)N[C@@H](CCCCNC1CCCC1)C(=O)N1CCC[C@H]1C(=O)N[C@H](C)C(N)=O (Ac-[d2Nal][dF][dF]SY[X1]F[X2]P[dA]-NH2)		6.1 µg/mL (≈ 4.04 µM)		70		
